Assay results collected from several papers.
Lines come from different studies, so protocols differ.
Target: Mitogen-activated protein kinase kinase kinase kinase 2 (MAP4K2, Homo sapiens, UniProt Q12851)
One construct used (Q12851 1-820): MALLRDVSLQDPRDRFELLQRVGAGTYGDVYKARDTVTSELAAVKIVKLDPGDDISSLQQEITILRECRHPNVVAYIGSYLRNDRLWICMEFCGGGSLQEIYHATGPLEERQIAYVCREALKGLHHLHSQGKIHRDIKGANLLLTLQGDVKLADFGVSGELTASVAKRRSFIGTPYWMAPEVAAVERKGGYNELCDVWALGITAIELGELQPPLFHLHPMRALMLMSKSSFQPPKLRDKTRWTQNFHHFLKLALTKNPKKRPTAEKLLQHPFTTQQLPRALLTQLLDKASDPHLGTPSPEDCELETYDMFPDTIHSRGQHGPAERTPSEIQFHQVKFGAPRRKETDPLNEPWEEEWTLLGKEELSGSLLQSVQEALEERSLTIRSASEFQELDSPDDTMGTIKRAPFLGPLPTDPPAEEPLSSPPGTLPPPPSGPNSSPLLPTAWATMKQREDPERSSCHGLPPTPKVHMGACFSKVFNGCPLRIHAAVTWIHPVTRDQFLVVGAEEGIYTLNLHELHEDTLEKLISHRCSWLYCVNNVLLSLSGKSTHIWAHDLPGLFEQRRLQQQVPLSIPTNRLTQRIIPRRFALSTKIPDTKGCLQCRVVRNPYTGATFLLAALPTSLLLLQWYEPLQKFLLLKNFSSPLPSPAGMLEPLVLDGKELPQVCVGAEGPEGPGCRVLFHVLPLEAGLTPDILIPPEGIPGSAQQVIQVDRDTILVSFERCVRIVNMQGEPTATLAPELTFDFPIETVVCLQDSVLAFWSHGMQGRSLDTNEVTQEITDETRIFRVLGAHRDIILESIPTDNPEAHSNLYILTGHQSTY

SMILES | effect on | method | concentration | remaining binding [%]
O=C(c1ccc(Nc2ncc(Cl)c(-c3cc4ccccc4s3)n2)cc1)N1CCC(N2CCCC2)CC1 | binding | competition with immobilised ligand | 1 µM | 36
CNCc1ccccc1-c1csc([C@H](C)Nc2nc(C)nc3cc(OC)c(OC)cc23)c1 | cell-free assay | competition with immobilised ligand | 1 µM | 97
C[C@@H]1CCN(c2nccc(-c3cnn4ncccc34)n2)C1 | binding |  | 1 µM | 70
O=C(O)c1cc(-c2ccc(C3CCNCC3)cc2)c2ccc(-c3ccc(C(F)(F)F)cc3)cc2c1 | cell-free assay | competition with immobilised ligand | 1 µM | 100
Cc1cnc(Nc2ccc(C(=O)N3CCC(N4CCCC4)CC3)cc2)nc1-c1cc2ccccc2s1 | binding | competition with immobilised ligand | 1 µM | 41
CN(C(=O)c1ccccc1)c1cc(N(C)c2ccc3c(c2)CCc2ccc(C(=O)NCCN4CCOCC4)cc2C3=O)ccc1F | cell-free assay | competition with immobilised ligand | 1 µM | 97
c1cncc(-c2cccc(Nc3nccc(NC4CCCCC4)n3)c2)c1 | binding | competition with immobilised ligand | 10 µM | 67
C[C@@H](c1ccc(-n2cnc3c(N)ncnc32)cc1)N1CCc2nn(C)c(Cc3ccccc3)c2C1=O | binding | competition with immobilised ligand | 0.1 µM | 100
c1cnn2ncc(-c3ccnc(N4CCC45COC5)n3)c2c1 | binding |  | 1 µM | 70
C[C@H](c1cccc(C#N)c1)n1cc(Cl)cc(C(N)=O)c1=N | cell-free assay | competition with immobilised ligand | 1 µM | 99
COc1cnc(Nc2cccc(S(N)(=O)=O)c2)nc1N1CCN(c2ccccc2)C(=O)C1 | binding | competition with immobilised ligand | 1 µM | 95
Nc1ncc2c(n1)-c1c([nH]c3ccc(C#CC4CC4)cc13)CCCC2 | binding | competition with immobilised ligand | 1 µM | 84
CN(c1nccc(-c2cnn3ncccc23)n1)C1CC1 | binding |  | 1 µM | 100
CN(C)c1ncnc(-c2ccc3nc(Nc4cc(CN5CCN(C(=O)CC(F)(F)F)CC5)ccn4)[nH]c3c2)c1Cl | cell-free assay | competition with immobilised ligand | 1 µM | 69
CN(C)c1nccc(-c2cnc3ncccn23)n1 | binding |  | 1 µM | 54
CNC(=O)Nc1ccc2c(c1)CC[C@@]21OC(=O)N(CC(=O)N(Cc2ccc(F)cc2)[C@@H](C)C(F)(F)F)C1=O | cell-free assay | competition with immobilised ligand | 1 µM | 76
N[C@@H]1CCN(c2nccc(-c3cnn4ncccc34)n2)C1 | binding |  | 1 µM | 100
O=C(Nc1c[nH]nc1C(=O)NC1CCNCC1)c1cc(F)cc(F)c1 | binding | competition with immobilised ligand | 1 µM | 69
F[C@@H]1CCN(c2nccc(-c3cnn4ncccc34)n2)C1 | binding |  | 1 µM | 100
O=C(NC[C@@H]1[C@H]2CN(C(=O)OCc3cc(C(F)(F)F)cc(C(F)(F)F)c3)C[C@@H]12)c1ccc2[nH]nnc2c1 | cell-free assay | competition with immobilised ligand | 1 µM | 92
CN(CCCC(F)(F)F)c1nccc(-c2cnn3ncccc23)n1 | binding |  | 1 µM | 100
O=C(NCCCN1CCOCC1)c1ccc(Nc2ncc(Cl)c(-c3ccc(Cl)s3)n2)cc1 | binding | competition with immobilised ligand | 1 µM | 31
